Screening data from PubChem.
This excerpt belongs to a sample that is enriched for hits.
T cruzi repl: blocks replication of Trypanosoma cruzi. inhibition, % (concentration not given with the values). T. cruzi beta-gal in NIH3T3, luminescence, 90 h. 300,000 compounds, 1.4% hits;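 active = mean inhibition across valid replicates above about 55%, limit read from the data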;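 note: signal also drops with host cell toxicity which is not excluded here; 0% = plate median of DMSO wells and 100% = zero luminescence signal; higher percent means less beta-gal luminescence so fewer parasites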
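System: Mouse NIH/3T3 fibroblasts infected with β-gal-expressing T. cruzi Tulahuen C4 | Quantity: NIH/3T3 cells, 5,000 per well | Reagent: 5000 reporter trypomastigotes per well | Dosing: Compound pinned at 50 nL/well, DMSO | Schedule: 3 h host attachment, then at least 90 h co-culture | Detection: GalScreen luminescence, 60 min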
Calb FLC: affects C. albicans growth with fluconazole; 300,000 compounds, 0.57% hits; C. albicans CaCi-2 + fluconazole, Alamar Blue growth, 48 h; growth inhibition, % (concentration not given with the values);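 active = growth inhibition above about 58% in most replicates, limit read from the data, passing the limit was not always enough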;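 note: all wells also contain fluconazole at 8 µg/ml as a sub-toxic cotreatment; 0% = median of DMSO wells and 100% = median of geldanamycin control wells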
NALP3 yeast inh: NALP3 inhibition in yeast; Yeast reconstituted NLRP3/ASC/caspase-1, beta-gal luminescence, 24 h; inhibition, % at 10 µM; 330,000 compounds, 0.39% hits;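 active = inhibition of 50% or more; inactive = inhibition below 50%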;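 note: plate controls were induced DMSO wells for no effect and uninduced yeast grown without galactose for full effect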
PolyA inh: inhibitors of polyadenylation in S. cerevisiae. S. cerevisiae SKY197-pL101 polyadenylation reporter, beta-gal luminescence; efflux-impaired pdr1/pdr3 knockout yeast; score 100 = 6 SD above DMSO. activity score, % at 12 µM. 300,000 compounds, 0.02% hits. AID 1875;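 active = lowest replicate activity score at least 50, where 100 means six control SD above control mean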;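 note: yeast exposed to compound for 9 h at 30 °C; higher score means more reporter readthrough which indicates perturbed polyadenylation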
NALP1 yeast inh: NALP1 inhibition; S. cerevisiae NALP1/ASC/caspase-1 growth, X-gal OD620, 72 h; inhibition, % at 10 µM; 280,000 compounds, 0.61% hits; AID 2071; in the data active = inhibition mostly above about 24%, no sharp cut-off; inactive = mostly below about 32%
Lmaj promast: reduces viability of Leishmania major promastigotes; resazurin fluorescence viability; 200,000 compounds, 9% hits; inhibition, % at 10 µM; in the data active = inhibition above about 50%;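 note: promastigotes grown with compound for 44 hours at 28 °C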
* marks the source's active call; other numbers are inactive results; nt = no result given.

SMILES | T cruzi repl | Calb FLC | NALP3 yeast inh | PolyA inh | NALP1 yeast inh | Lmaj promast
CN1/C(=C\C=C2/SC(=S)NC2=O)C(C)(C)c2ccccc21 | 75* | 1 | 29 | -37 | 12 | 92*
O=c1c2c3c(sc2ncn1/N=C/c1ccc([N+](=O)[O-])o1)CCCC3 | -29 | 12 | 35 | -13 | 10 | 96*
COc1ccc(-c2csc(Nc3ccc(S(N)(=O)=O)cc3)n2)cc1 | -17 | 59 | 9 | 2 | 7 | 24
COC1=CC(=O)C(O)=C(CCCCCCC/C=C/CCCCCCCC2=C(O)C(=O)C=C(OC)C2=O)C1=O | -3 | 81* | 20 | -11 | nt | nt
O=c1c2ccccc2nc(N/N=C/c2c(O)ccc3ccccc23)n1O | -10 | 106* | 16 | 22 | 19 | 100*
CC(=O)Nc1ccc(N2CC(C)(C)C2=O)cc1 | -5 | 72* | 3 | -5 | 3 | -9
CN(C)/N=C/c1ccc(OS(=O)(=O)c2ccccc2)cc1 | -8 | -26 | 13 | 8 | 3 | -2
COc1ccc(NC(C)=O)cc1NS(=O)(=O)c1cn(C)c(=O)n(C)c1=O | -8 | -4 | 7 | 0 | 4 | nt
Cc1ccc(S(=O)(=O)c2cc3c(=O)n4ccccc4nc3n(Cc3ccco3)c2=N)cc1C | 3 | -3 | 0 | 7 | 6 | 56*
COc1ccc(N2C(=O)CC(Sc3nnnn3-c3ccc(F)cc3)C2=O)cc1 (configuration not stated) | 23 | -4 | 13 | nt | 17 | -3
CNC(=S)N(CCc1ccc(OC)c(OC)c1)C1CC(=O)N(c2ccccc2)C1=O (configuration not stated) | 1 | 3 | 10 | 1 | 6 | nt
O=[N+]([O-])c1cc(S(=O)(=O)N2CCCCC2)ccc1NCCCN1CCOCC1 | 14 | -12 | 9 | -9 | -22 | 75*
Cc1ccc2nc3c(c(Nc4ccc(O)cc4)c2c1)CCC3 | 62* | nt | 27 | -9 | 16 | nt
O=C(O)c1ccccc1C(=O)N1CCN(Cc2ccc3c(c2)OCO3)CC1 | -5 | -4 | 13 | -5 | 8 | nt
COc1cccc(CN2CCN(Cc3cccc(Oc4ccccc4)c3)CC2)c1OC | 12 | -11 | 25 | 1 | 11 | nt
O=C(C[n+]1cccc(NC(=O)c2ccccc2)c1)c1ccccc1 | 1 | -16 | -1 | 5 | 37 | 3
Cc1cc(=O)n2nc(N3CCCC(C(=O)NCCc4ccc(Cl)cc4)C3)sc2n1 (configuration not stated) | 7 | -11 | 9 | -10 | 2 | nt
CC(=O)/C(C#N)=C1\NC(=O)C(Cc2ccc(C)c(Cl)c2)S1 (configuration not stated) | 0 | 6 | 5 | 2 | nt | nt
Cc1cccc(NC(=S)N2CCCCC2)c1 | -22 | -2 | 10 | -11 | 19 | -4
Cc1ccc(/C=N/Nc2cc(C)nc(NCc3ccccc3)n2)cc1 | 27 | -13 | 41 | -10 | 7 | nt
C=CC(C)(C)c1cc2cc3ccoc3cc2oc1=O | -29 | -13 | 2 | 0 | 14 | -5
Cc1ccc(C(=O)CC2C(=O)N(c3ccccc3)C(=S)N2c2ccccc2)cc1 (configuration not stated) | 0 | -10 | 22 | 0 | 23 | 59*
O=C1C2CC=CCC2C(=O)N1c1ccc(N2CCN(c3ccccn3)CC2)c([N+](=O)[O-])c1 (configuration not stated) | -7 | 1 | 0 | -7 | 2 | 5
O=S(=O)(c1ccc(Cl)cc1)N1CCC(O)(CN2CCN(Cc3ccccc3)CC2)CC1 | 38 | -5 | 26 | -20 | 7 | 100*
Cc1cccc(N2CCN(C(c3cccs3)c3nnnn3C(C)(C)C)CC2)c1C (configuration not stated) | 28 | -3 | 1 | -27 | 19 | 76*
SMILES | T cruzi repl | Calb FLC | NALP3 yeast inh | PolyA inh | NALP1 yeast inh | Lmaj promast
CCOc1cccc(-c2nc3c(s2)CCc2onc(-c4cccc([N+](=O)[O-])c4)c2-3)c1 | 4 | 0 | 10 | 6 | nt | nt
CCc1nnc(NC(=O)C2Cc3ccccc3CN2S(=O)(=O)c2c(C)c(C)cc(C)c2C)s1 (configuration not stated) | 25 | 13 | -12 | -22 | 5 | -7
S=C(NN=C(C1CC1)C1CC1)Nc1ccccc1 | -9 | -15 | 7 | 8 | -1 | 67*
O=C1c2cccc3c([N+](=O)[O-])ccc(c23)C(=O)N1c1nccs1 | 0 | 26 | -1 | 14 | 2 | 64*
Cc1cc2c(cc1C)NC(c1nc3ccccc3[nH]1)C1=C(CC(C)(C)CC1=O)N2 (configuration not stated) | 45 | 4 | 2 | 0 | -13 | 91*
C=CCn1c(=O)c2c(nc3n2CC(C)CN3Cc2ccccc2)n(C)c1=O (configuration not stated) | 6 | -1 | 12 | 4 | -11 | nt
